Source: PubChem BioAssay
Activity calls are given as the source filed them. Unless noted, no stated cut-off is given here; in the data, active means inhibition above about 30%; inactive means the rest.

What was measured:
[1] = Her2 expression decrease, cell viability multiplex – SKBR3 breast tumor cells, AlphaScreen, ATP viability, primary screen (AID 461;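 active means Her2 level under about 52% in both replicate screens, with viability over 70% of control, limit read from the data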;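 on Her2 level: lower value means less Her2 protein in the cells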;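 on viability: percent of carrier control wells set as 100% viability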); conditions: SKBR3 Her2 protein level, 18-24 h, measured here: SKBR3 viability, ATP luminescence, at 10 µM
[2] = biological target: Receptor tyrosine-protein kinase erbB-2 (Homo sapiens) (UniProt P04626); assay: as above; conditions: 18-24 h, at 10 µM, stronger effect = lower value
[3] = reduced viability of SK-BR-3 breast cancer cells – cell-based, 24 h, human, pilot screen (AID 572;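 active means viability at or below 10% of carrier control in both of two separate runs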;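 further: compound exposure lasted between 18 and 24 h rather than exactly 24 h; 100% = carrier-treated control wells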); conditions: SK-BR-3 viability, CellTiter-Glo luminescence, at 10 µM, stronger effect = lower value
[4] = HUVEC growth inhibition – cell-based, human, primary screen (AID 575;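 active means viability at or below 30% in both replicate assays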;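 further: 100% = median of untreated cell wells with 0.1% DMSO on each plate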); conditions: HUVEC proliferation, CellTiter-Glo luminescence, 72 h; at 10 µM; stronger effect = lower value
Method in brief: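 Test system: HUVEC primary cells. Quantity: 1250 endothelial cells in each well. Dosing: single-point 10 µM, DMSO 0.1% final. Incubation: 72 h treatment at 37 °C. Measured by: CTG luminescence. Control set: DMSO cell controls and MePR drug controls. Plate: collagen-coated 384-well format.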

[5] = H69AR cell proliferation blockers – human, duplicate replicates, primary screen (AID 580;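 active means viability at or under a set limit in both replicates, limit being median viability minus 3 SD, cut at about 48% in these data, passing the limit was not always enough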;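 further: 100% = mean luminescence of untreated wells and 0% = no signal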); conditions: H69AR lung tumor cells viability, ATP luminescence, 72 h; at 10 µM; stronger effect = lower value
[6] = MRP1 drug-resistance reversers in H69AR cells – cell-based, doxorubicin co-treatment, pilot screen (AID 601;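 active means viability loss from added drug above about 55%, and viability with drug at most 40%, in both replicates, limit read from the data, passing the limit was not always enough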); conditions: CellTiter-Glo, 72 h, at 10 µM; for differential viability (reversal): stronger effect = higher value
[7] = yeast transport mutant growth inhibition pilot in 384-well plates, post-Golgi transport modulator project (AID 636; in the data active means inhibition above about 31%); conditions: absorbance 615 nm, about 18 h, stronger effect = higher value
[8] = growth suppression of yeast trafficking mutant, preliminary HTS, modulators of trafficking downstream of Golgi apparatus project, 1536-format plate, OD 615 nm (AID 637); conditions: yeast transport mutant growth, absorbance 615 nm, 18 h; stronger effect = higher value
[9] = H69AR cells + 2 uM doxorubicin, measured here: viability with 2 uM doxorubicin, stronger effect = lower value
[10] = H69AR cells, compound alone cytotoxicity

Chain of Receptor tyrosine-protein kinase erbB-2 (Homo sapiens) (P04626 whole entry, looked up): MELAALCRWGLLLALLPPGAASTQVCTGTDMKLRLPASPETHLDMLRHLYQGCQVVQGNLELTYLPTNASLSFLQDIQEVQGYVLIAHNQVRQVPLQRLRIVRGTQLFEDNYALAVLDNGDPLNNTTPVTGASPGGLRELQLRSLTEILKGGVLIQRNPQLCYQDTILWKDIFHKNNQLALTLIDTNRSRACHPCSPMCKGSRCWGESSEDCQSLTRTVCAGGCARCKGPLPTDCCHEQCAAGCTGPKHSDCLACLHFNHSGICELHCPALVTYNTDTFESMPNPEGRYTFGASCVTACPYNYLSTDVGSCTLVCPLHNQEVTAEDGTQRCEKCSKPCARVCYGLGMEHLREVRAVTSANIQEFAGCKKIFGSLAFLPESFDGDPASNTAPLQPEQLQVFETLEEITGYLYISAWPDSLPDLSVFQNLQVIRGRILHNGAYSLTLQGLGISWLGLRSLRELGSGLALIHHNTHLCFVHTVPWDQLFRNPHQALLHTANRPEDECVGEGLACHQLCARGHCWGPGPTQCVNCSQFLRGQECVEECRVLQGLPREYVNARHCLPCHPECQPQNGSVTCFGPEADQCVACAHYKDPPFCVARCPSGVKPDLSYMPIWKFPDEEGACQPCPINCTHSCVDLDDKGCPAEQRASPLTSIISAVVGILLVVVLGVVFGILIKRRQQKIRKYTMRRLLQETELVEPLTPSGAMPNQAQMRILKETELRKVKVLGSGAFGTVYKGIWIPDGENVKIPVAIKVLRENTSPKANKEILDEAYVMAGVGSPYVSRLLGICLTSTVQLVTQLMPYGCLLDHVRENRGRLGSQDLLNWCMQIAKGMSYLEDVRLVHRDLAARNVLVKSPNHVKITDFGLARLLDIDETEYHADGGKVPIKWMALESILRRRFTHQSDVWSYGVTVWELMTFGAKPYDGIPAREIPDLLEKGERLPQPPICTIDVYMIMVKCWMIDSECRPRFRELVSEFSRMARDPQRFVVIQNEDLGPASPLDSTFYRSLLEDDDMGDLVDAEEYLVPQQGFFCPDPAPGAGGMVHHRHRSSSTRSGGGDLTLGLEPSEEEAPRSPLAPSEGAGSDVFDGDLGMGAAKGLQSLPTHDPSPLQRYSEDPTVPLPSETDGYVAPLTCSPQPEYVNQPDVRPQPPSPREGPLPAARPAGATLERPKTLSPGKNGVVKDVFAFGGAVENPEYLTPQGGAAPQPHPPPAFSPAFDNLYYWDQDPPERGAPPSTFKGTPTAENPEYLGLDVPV

Row | Structure (SMILES) | viability [1] [%] | Her2 level [2] | viability [3] | viability [4] | viability [5] | differential viability (reversal) ([6]; H69AR cells + 2 uM doxorubicin) | viability [6, 9] [%] | viability [6, 10] [%] | inhibition [7] | inhibition [8]
1 | OCCNc1nc2ccc(Cl)cc2[nH]1 | 84 | 100% (inactive) | 84% (inactive) | 108% (inactive) | 107% (inactive) | 9.03% (inactive) | 97.9 | 107 | -6.89% (inactive) | 5.08% (inactive)
2 | OCc1nc2ccccc2n1CC(O)Cn1ccc2ccccc21 (stereo not given) | 97.5 | 116% (inactive) | 97.5% (inactive) | 69.6% (inactive) | 85.2% (inactive) | -15.4% (inactive) | 101 | 85.2 | -1.97% (inactive) | 8.36% (inactive)
3 | COCCNC(=O)C(C)OC(=O)c1nsc(Cl)c1Cl (stereo not given) | 103 | 108% (inactive) | 103% (inactive) | 110% (inactive) | 99.3% (inactive) | 4.84% (inactive) | 94.5 | 99.3 | -1.08% (inactive) | 25.7% (inactive)
4 | CNC(=O)CSc1nnc(-c2cc3c(C)nn(-c4ccccc4)c3s2)n1C | 112 | 112% (inactive) | 112% (inactive) | 99.2% (inactive) | 109% (inactive) | 22.3% (inactive) | 86.9 | 109 | -0.13% (inactive) | -2.54% (inactive)
5 | CC1(C)Cc2c(sc3ncnc(N)c23)CO1 | 116 | 92.5% (inactive) | 116% (inactive) | 96.6% (inactive) | 95.6% (inactive) | 8.37% (inactive) | 87.3 | 95.6 | -7.47% (inactive) | 1.48% (inactive)
6 | CC1=C(n2nnc3ccccc32)C(c2ccccc2)C(C#N)=C(N)O1 (stereo not given) | 72 | 73% (inactive) | 72% (inactive) | 82.8% (inactive) | 83.8% (inactive) | 1.96% (inactive) | 81.9 | 83.8 | -3.9% (inactive) | -4.1% (inactive)
7 | O=C1NC(Cc2c[nH]c3ccccc23)C(=O)N1CCOc1ccccc1 (stereo not given) | 79.5 | 89% (inactive) | 79.5% (inactive) | 73.2% (inactive) | 94.4% (inactive) | 0.2% (inactive) | 94.2 | 94.4 | -2.76% (inactive) | -1.83% (inactive)
8 | COC(=O)c1ccccc1NC(=O)C1CC(=O)N(c2ccccc2)C1 (stereo not given) | 122 | 96% (inactive) | 122% (inactive) | 114% (inactive) | 102% (inactive) | 20.8% (inactive) | 80.9 | 102 | -6.27% (inactive) | 6.77% (inactive)
9 | O=C(CSc1ccc(Cl)cc1)OCc1nnc(-c2ccccc2)o1 | 98 | 99% (inactive) | 98% (inactive) | 106% (inactive) | 109% (inactive) | 29.6% (inactive) | 79.5 | 109 | 0.53% (inactive) | -0.91% (inactive)
10 | COc1ccc(C(c2nnnn2C2CCCC2)N2CCN(C3CCCC3)CC2)cc1OC (stereo not given) | 89.5 | 84% (inactive) | 89.5% (inactive) | 84.7% (inactive) | 106% (inactive) | 28.3% (inactive) | 77.7 | 106 | -7.26% (inactive) | -2.22% (inactive)
11 | CCc1ccc(C=NC23CN4CN(CN(C4)C2)C3)s1 | 108 | 114% (inactive) | 108% (inactive) | 95.2% (inactive) | 105% (inactive) | 9.64% (inactive) | 95.2 | 105 | 1.17% (inactive) | -3.61% (inactive)
12 | CCOC(=O)c1sc(N2C(=O)C(O)=C(C(=O)c3ccco3)C2c2ccccc2)nc1C (stereo not given) | 101 | 83.5% (inactive) | 101% (inactive) | 77.4% (inactive) | 84.2% (inactive) | 1.33% (inactive) | 82.9 | 84.2 | -4.93% (inactive) | 0.98% (inactive)
13 | O=C(NC1CCCCC1)n1c(=O)oc2ccc(Cl)cc21 | 118 | 92% (inactive) | 118% (inactive) | 94.8% (inactive) | 94.2% (inactive) | 17.5% (inactive) | 76.7 | 94.2 | -2.73% (inactive) | -7.62% (inactive)
14 | O=C(NCCCn1ccnc1)c1csc2ccccc12 | 84.5 | 89.5% (inactive) | 84.5% (inactive) | 95.4% (inactive) | 97.5% (inactive) | 11.9% (inactive) | 85.6 | 97.5 | -3.03% (inactive) | 3.67% (inactive)
